In ChEMBL document CHEMBL2203081 (Bioorg Med Chem Lett, 2012):
Activity calls are given as the source filed them. No cut-off for these calls is given here.

Tests used:
[1] = target: Serine/threonine-protein kinase 33 (Homo sapiens) (UniProt Q9BYT3); assay: Inhibition of STK33 assessed as residual activity at 1 uM
[2] = target: Mitogen-activated protein kinase 10 (Homo sapiens) (UniProt P53779); assay: Inhibition of JNK3 assessed as residual activity at 10 uM relative to control
[3] = target: Ribosomal protein S6 kinase alpha-6 (Homo sapiens) (UniProt Q9UK32); assay: Inhibition of RSK4 N-terminal domain 1 assessed as residual activity at 10 uM relative to control
[4] = target: Interleukin-1 receptor-associated kinase 4 (Homo sapiens) (UniProt Q9NWZ3); assay: Inhibition of IRAK4 assessed as residual activity at 10 uM relative to control
[5] = target: TRAF2 and NCK-interacting protein kinase (Homo sapiens) (UniProt Q9UKE5); assay: Inhibition of TNIK assessed as residual activity at 10 uM relative to control
[6] = target: Myosin light chain kinase, smooth muscle (Homo sapiens) (UniProt Q15746); assay: Inhibition of SmMLCK assessed as residual activity at 10 uM
[7] = target: High affinity nerve growth factor receptor (Homo sapiens) (UniProt P04629); assay: Inhibition of TrkA assessed as residual activity at 1 uM
[8] = tested on: Leucine-rich repeat serine/threonine-protein kinase 2 (Homo sapiens), Q5S007 [A2016T]; conditions: HEK293, 1 to 3 uM
[9] = target: Serine/threonine-protein kinase 24 (Homo sapiens) (UniProt Q9Y6E0); assay: Inhibition of MST3 assessed as residual activity at 10 uM relative to control
[10] = target: Tyrosine-protein kinase Lyn (Homo sapiens) (UniProt P07948); assay: Inhibition of LYN assessed as residual activity at 10 uM relative to control
[11] = target: Ribosomal protein S6 kinase alpha-5 (Homo sapiens) (UniProt O75582); assay: Inhibition of MSK1 assessed as residual activity at 10 uM
[12] = target: Tyrosine-protein kinase receptor UFO (Homo sapiens) (UniProt P30530); assay: Inhibition of AXL assessed as residual activity at 10 uM relative to control
[13] = target: Serine/threonine-protein kinase WNK3 (Homo sapiens) (UniProt Q9BYP7); assay: Inhibition of WNK3 assessed as residual activity at 10 uM relative to control
[14] = target: Serine/threonine-protein kinase N2 (Homo sapiens) (UniProt Q16513); assay: Inhibition of PRK2 assessed as residual activity at 10 uM
[15] = target: Cyclin-dependent kinase 11A (Homo sapiens) (UniProt Q9UQ88); assay: Inhibition of CDC2L2 assessed as residual activity at 10 uM relative to control
[16] = target: Maternal embryonic leucine zipper kinase (Homo sapiens) (UniProt Q14680); assay: Inhibition of MELK assessed as residual activity at 1 uM
[17] = target: T1, Serine/threonine-protein kinase STK11 (Homo sapiens) (UniProt Q15831); assay: Inhibition of LKB1 assessed as residual activity at 10 uM
T1 sequence (whole entry): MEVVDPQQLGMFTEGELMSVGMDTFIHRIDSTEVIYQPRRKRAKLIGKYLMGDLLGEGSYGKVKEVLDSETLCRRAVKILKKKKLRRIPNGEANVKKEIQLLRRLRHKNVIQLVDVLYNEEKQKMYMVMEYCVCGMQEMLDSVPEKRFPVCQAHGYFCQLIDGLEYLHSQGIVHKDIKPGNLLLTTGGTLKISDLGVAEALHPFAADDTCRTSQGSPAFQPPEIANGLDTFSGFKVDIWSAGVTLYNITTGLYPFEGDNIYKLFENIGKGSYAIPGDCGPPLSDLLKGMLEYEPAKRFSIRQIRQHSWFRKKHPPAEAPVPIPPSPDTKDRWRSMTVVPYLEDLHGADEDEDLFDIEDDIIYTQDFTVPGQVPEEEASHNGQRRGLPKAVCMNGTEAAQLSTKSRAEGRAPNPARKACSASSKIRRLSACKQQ

[18] = target: Ephrin type-A receptor 5 (Homo sapiens) (UniProt P54756); assay: Inhibition of EPHA5 assessed as residual activity at 10 uM relative to control
Outline: (§1)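 Competition kinase-binding assay (KINOMEscan) across a non-redundant panel of 329 kinases beyond the radiometric panel; residual binding expressed relative to control.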

[19] = target: Cyclin-dependent kinase 2/cyclin A (Homo sapiens) (UniProt P24941+P20248+P78396); assay: Inhibition of CDK2-Cyclin A assessed as residual activity at 1 uM; assay type: protein-complex assay
[20] = tested on: Mast/stem cell growth factor receptor Kit (Homo sapiens), P10721 [L576P]; assay: Inhibition of KIT L576P mutant assessed as residual activity at 10 uM relative to control
[21] = target: Serine/threonine-protein kinase WNK1 (Homo sapiens) (UniProt Q9H4A3); assay: Inhibition of WNK1 assessed as residual activity at 10 uM relative to control
[22] = target: Mitogen-activated protein kinase 1 (Homo sapiens) (UniProt P28482); assay: Inhibition of ERK2 assessed as residual activity at 10 uM
Outline: (§2)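 Radioactivity-based enzymatic activity assay of the named kinase, run as part of a 131-kinase specificity panel at the National Centre for Protein Kinase Profiling (Dundee). Residual activity was read at the stated single inhibitor concentration.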

[23] = target: AP2-associated protein kinase 1 (Homo sapiens) (UniProt Q2M2I8); assay: Inhibition of AAK1 assessed as residual activity at 10 uM relative to control
[24] = target: Ephrin type-A receptor 3 (Homo sapiens) (UniProt P29320); assay: Inhibition of EPHA3 assessed as residual activity at 10 uM relative to control; outline: as §1
Brain = assay: AUClast in Swiss albino mouse brain at 1 mg/kg, iv; assay type: ADME, organism-based; set-up: dose 1 mg/kg, route intravenous, time 0 - last; conditions: in vivo
Outline: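 Male Swiss Albino mice, single dose given intravenously (1 mg/kg) or orally (10 mg/kg). Drug measured in plasma and brain, with AUClast taken for each. The brain/plasma ratio is based on AUClast, and oral bioavailability is derived from the IV and PO plasma data.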

[25] = target: Receptor-interacting serine/threonine-protein kinase 2 (Homo sapiens) (UniProt O43353); assay: Inhibition of RIPK2 assessed as residual activity at 10 uM relative to control
[26] = target: Tyrosine-protein kinase Fer (Homo sapiens) (UniProt P16591); assay: Inhibition of FER assessed as residual activity at 10 uM relative to control
[27] = target: Macrophage colony-stimulating factor 1 receptor (Homo sapiens) (UniProt P07333); assay: Inhibition of CSF1R assessed as residual activity at 10 uM relative to control; outline: as §1
[28] = target: Serine/threonine-protein kinase DCLK1 (Homo sapiens) (UniProt O15075); assay: Inhibition of DCAMKL1 assessed as residual activity at 10 uM relative to control; outline: as §1
[29] = target: T1, Serine/threonine-protein kinase STK11 (Homo sapiens); assay: Inhibition of LKB1 assessed as residual activity at 1 uM
[30] = target: Insulin-like growth factor 1 receptor (Homo sapiens) (UniProt P08069); assay: Inhibition of IGF-1R assessed as residual activity at 10 uM; outline: as §2
[31] = target: Protein kinase C iota type (Homo sapiens) (UniProt P41743); assay: Inhibition of PRKCI assessed as residual activity at 10 uM relative to control

Chain of Maternal embryonic leucine zipper kinase (Homo sapiens) (Q14680 whole entry, looked up): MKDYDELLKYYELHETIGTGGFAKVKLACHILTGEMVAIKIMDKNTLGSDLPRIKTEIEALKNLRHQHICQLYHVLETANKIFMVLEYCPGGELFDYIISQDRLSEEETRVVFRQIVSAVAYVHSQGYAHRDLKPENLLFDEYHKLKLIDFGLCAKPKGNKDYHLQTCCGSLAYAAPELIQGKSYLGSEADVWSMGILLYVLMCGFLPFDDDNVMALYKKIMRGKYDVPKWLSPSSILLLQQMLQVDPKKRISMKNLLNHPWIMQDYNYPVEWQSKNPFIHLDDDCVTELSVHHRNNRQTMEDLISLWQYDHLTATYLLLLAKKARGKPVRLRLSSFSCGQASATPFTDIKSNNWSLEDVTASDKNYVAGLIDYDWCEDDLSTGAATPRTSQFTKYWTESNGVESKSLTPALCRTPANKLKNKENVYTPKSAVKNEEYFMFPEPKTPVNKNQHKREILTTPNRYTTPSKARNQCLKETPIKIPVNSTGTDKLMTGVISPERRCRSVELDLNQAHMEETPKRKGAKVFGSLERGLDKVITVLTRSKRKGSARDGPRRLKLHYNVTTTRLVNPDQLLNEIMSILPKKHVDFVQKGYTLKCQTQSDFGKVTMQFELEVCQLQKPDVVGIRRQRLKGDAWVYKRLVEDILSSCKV
Chain of Ephrin type-A receptor 3 (Homo sapiens) (P29320 whole entry): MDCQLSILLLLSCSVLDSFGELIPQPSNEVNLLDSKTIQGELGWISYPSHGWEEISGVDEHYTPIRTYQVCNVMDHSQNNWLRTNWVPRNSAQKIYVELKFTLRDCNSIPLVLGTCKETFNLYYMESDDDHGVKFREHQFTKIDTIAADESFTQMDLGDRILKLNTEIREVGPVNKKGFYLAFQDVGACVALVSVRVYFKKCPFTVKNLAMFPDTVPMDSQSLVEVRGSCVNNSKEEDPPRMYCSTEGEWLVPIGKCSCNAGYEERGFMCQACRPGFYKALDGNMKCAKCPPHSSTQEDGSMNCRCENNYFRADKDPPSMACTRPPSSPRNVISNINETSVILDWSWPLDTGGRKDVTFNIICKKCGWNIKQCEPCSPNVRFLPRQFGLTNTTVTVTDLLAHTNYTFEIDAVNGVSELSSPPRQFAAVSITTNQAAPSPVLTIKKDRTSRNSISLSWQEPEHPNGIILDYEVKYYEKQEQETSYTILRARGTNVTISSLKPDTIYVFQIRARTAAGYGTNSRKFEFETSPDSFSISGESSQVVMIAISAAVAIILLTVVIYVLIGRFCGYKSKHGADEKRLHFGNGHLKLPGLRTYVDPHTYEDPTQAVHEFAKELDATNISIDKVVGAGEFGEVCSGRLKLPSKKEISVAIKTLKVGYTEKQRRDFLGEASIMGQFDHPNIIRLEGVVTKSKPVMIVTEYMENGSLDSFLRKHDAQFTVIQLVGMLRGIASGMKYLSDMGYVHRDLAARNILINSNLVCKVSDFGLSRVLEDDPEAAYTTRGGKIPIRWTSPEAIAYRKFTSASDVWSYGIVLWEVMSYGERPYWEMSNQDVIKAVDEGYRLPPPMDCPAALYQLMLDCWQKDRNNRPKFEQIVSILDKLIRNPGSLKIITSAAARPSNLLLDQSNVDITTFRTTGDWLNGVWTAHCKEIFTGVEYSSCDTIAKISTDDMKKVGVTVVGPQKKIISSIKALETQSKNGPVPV
Chain of Leucine-rich repeat serine/threonine-protein kinase 2 (Homo sapiens), Q5S007 [A2016T] (Q5S007 whole entry A2016T): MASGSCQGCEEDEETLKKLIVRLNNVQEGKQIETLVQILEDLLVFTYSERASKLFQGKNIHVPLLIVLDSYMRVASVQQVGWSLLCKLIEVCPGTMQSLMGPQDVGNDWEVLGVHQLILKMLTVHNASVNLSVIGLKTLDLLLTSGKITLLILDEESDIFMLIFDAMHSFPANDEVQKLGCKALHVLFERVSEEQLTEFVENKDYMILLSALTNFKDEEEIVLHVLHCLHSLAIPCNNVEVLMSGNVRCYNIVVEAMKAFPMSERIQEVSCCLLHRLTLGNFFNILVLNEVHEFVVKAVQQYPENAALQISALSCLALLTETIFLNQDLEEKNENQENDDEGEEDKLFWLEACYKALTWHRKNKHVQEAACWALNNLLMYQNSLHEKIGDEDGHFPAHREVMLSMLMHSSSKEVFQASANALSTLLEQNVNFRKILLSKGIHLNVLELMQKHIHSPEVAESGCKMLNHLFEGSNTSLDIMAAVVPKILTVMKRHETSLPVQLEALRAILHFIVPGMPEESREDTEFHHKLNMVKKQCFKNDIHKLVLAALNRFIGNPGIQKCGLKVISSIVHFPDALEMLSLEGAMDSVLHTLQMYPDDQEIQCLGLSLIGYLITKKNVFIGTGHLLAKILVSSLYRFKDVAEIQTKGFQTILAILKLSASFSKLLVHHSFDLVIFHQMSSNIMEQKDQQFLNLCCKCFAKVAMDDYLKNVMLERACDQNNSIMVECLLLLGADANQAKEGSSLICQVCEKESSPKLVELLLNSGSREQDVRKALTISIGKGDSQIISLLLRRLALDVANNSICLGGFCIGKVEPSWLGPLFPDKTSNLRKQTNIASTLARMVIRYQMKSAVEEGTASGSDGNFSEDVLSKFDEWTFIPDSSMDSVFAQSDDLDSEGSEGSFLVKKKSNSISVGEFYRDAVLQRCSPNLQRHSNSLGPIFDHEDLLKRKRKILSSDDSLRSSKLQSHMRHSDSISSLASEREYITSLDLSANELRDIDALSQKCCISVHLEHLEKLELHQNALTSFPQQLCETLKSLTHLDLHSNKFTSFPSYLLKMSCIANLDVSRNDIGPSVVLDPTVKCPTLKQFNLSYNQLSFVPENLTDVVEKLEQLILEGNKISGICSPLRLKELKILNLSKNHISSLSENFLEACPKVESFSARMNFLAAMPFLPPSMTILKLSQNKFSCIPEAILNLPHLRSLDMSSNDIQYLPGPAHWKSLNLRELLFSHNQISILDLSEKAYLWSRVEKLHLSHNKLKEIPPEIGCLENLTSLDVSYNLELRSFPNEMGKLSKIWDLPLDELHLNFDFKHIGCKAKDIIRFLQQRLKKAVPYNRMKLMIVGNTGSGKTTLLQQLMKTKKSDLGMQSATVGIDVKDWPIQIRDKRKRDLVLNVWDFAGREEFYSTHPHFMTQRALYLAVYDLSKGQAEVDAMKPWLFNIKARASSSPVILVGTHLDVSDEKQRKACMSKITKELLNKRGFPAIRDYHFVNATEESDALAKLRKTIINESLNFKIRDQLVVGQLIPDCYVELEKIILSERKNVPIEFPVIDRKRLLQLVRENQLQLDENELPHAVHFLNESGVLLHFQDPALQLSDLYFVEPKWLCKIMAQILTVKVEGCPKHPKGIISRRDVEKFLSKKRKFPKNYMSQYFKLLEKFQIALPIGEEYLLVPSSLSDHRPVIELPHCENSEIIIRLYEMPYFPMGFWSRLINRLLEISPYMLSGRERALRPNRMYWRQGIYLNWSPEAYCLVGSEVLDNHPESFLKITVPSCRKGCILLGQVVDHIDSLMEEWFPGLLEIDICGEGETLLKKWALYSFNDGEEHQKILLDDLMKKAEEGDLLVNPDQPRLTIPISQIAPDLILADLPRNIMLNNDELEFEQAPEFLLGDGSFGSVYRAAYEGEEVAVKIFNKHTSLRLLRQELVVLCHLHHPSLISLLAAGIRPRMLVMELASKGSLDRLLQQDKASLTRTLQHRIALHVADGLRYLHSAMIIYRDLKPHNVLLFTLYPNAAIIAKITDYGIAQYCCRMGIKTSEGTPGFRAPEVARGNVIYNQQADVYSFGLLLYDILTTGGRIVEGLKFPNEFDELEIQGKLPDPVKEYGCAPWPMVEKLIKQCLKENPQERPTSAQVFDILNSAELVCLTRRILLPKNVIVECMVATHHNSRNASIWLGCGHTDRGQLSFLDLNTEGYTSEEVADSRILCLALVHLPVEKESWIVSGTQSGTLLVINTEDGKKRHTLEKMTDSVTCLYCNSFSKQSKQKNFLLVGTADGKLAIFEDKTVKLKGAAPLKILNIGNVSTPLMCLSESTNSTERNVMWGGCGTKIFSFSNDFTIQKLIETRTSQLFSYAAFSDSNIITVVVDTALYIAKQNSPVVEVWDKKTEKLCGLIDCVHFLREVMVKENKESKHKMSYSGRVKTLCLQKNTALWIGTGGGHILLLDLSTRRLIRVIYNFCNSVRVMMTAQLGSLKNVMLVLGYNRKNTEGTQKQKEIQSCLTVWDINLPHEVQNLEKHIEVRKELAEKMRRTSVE
Chain of Serine/threonine-protein kinase N2 (Homo sapiens) (Q16513 whole entry, looked up): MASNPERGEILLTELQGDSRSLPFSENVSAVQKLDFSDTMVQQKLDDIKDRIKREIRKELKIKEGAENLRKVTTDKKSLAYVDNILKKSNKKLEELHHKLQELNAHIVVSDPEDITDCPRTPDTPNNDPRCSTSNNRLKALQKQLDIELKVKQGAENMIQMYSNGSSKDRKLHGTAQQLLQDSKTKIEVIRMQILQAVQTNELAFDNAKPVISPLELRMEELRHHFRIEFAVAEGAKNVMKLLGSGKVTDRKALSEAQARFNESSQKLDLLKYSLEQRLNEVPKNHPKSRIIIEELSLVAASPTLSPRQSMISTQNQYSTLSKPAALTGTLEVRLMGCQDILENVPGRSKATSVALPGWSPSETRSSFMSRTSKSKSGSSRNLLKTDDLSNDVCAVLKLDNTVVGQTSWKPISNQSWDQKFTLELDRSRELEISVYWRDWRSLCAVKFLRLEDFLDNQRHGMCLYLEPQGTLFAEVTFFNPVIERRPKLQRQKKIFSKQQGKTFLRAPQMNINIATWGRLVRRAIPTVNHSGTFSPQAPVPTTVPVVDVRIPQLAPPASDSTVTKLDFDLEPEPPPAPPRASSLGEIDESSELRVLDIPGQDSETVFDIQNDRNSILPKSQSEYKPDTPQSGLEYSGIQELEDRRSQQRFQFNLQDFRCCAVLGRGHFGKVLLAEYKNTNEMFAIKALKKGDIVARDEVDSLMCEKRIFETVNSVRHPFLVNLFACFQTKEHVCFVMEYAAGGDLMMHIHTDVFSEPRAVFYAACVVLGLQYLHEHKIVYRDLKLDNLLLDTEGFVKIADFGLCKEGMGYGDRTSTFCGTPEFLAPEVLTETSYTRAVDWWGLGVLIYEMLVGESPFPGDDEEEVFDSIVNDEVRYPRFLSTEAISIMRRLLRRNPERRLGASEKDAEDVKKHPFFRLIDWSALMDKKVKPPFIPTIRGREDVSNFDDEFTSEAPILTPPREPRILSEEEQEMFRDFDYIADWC

O=C(Nc1cccnc1)c1cc(-c2ccnc(F)c2)ccc1OCc1ccccc1
Activity [1]: 64%
Activity [2]: 52%
Activity [3]: 71%
Activity [4]: 58%
Activity [5]: 74%
Activity [6]: 23%
Activity [7]: 80%
inhibition [8]: Active
Activity [9]: 63%
Activity [10]: 73%
Activity [11]: 120%
Activity [12]: 46%
Activity [13]: 62%
Activity [14]: 79%
Activity [15]: 63%
Activity [16]: 102%
Activity [17]: 105%
Activity [18]: 48%
Activity [19]: 113%
Activity [20]: 52%
Activity [21]: 61%
Activity [22]: 115%
Activity [23]: 67%
Activity [24]: 61%
AUClast (Brain): 708.7 ng·h/mL
Activity [25]: 53%
Activity [26]: 67%
Activity [27]: 68%
Activity [28]: 57%
Activity [29]: 97%
Activity [30]: 117%
Activity [31]: 73%
